For orientation: IC50 means the concentration needed to halve the response being measured.

The results in this text go back to ChEMBL document CHEMBL1141474, “Cryptolepine analogues containing basic aminoalkyl side-chains at C-11: synthesis, antiplasmodial activity, and cytotoxicity” (Bioorg Med Chem Lett, 2008).

The nature of assay [1]: Ratio of IC50 for human HUVEC cells to IC50 for Plasmodium falciparum W2. The assay is classed as functional. Summed up: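 Ratio of HUVEC (human umbilical vein endothelial cell) cytotoxicity IC50 to in vitro IC50 against the chloroquine-resistant P. falciparum W2 strain.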
In another assay the test system is Plasmodium falciparum. In words: Antiplasmodial activity against chloroquine-resistant Plasmodium falciparum W2. The assay is classed as functional, organism-based.
For the next assay, the system named is HUVEC. In words: Cytotoxicity against HUVEC cells. It counts as cell-based. As to conditions: Homo sapiens.

For `CC(C)NCCCNc1c2ccccc2[n+](C)c2c1[nH]c1ccccc12.[Cl-]`, in assay [1], the “Ratio IC50” value was 36.1. Also, the figures for the IC50 with Plasmodium falciparum and with HUVEC were 22 nM and 794 nM, respectively.

As for `CCN(CC)CCNc1c2ccccc2[n+](C)c2c1[nH]c1ccccc12.[Cl-]`, the “Ratio IC50” value in assay [1] is 8.2. In addition, the values for the IC50 with Plasmodium falciparum and with HUVEC were 82 nM and 674 nM, respectively.

As to `C[n+]1c2ccccc2c(NC2CCNCC2)c2[nH]c3ccccc3c21.[Cl-]`, the “Ratio IC50” value in assay [1] is reported as 46.4. For the same molecule, the IC50 amounted to 44 nM with Plasmodium falciparum and 2040 nM with HUVEC.

Regarding `CC(CN(C)C)Nc1c2ccccc2[n+](C)c2c1[nH]c1ccccc12.[Cl-]` (stereo not drawn), the “Ratio IC50” value in assay [1] stood at 4.7. The IC50 in the assay on Plasmodium falciparum was determined as 132 nM; in the assay on HUVEC, 617 nM.

In the case of `CCN(CC)CCCC(C)Nc1c2ccccc2[n+](C)c2c1[nH]c1ccccc12.[Cl-]` (stereo not drawn), the “Ratio IC50” value in assay [1] was found to be 0.3. Further, the figures for the IC50 in the assay with Plasmodium falciparum and with HUVEC were 127 nM and 35 nM, respectively.

Take `C[n+]1c2ccccc2c(NCCCN2CCCCC2)c2[nH]c3ccccc3c21.[Cl-]`: the “Ratio IC50” value in assay [1] was 32.3. Also, the IC50 was found to be 36 nM with Plasmodium falciparum and 1160 nM in the assay with HUVEC.

Regarding `CCN(CC)CCCNc1c2ccccc2[n+](C)c2c1[nH]c1ccccc12.[Cl-]`, in assay [1], the “Ratio IC50” value is given as 3.6. Also, the IC50 came to 32 nM in the assay on Plasmodium falciparum and 114 nM with HUVEC.

`CN(C)CCCNc1c2ccccc2[n+](C)c2c1[nH]c1ccccc12.[Cl-]`: the “Ratio IC50” value in assay [1] is listed as 5.2. Besides, the IC50 was determined as 30 nM in the assay with Plasmodium falciparum and 155 nM in the assay on HUVEC.

On to `C[n+]1c2ccccc2cc2[n-]c3ccccc3c21.Cl` [CRYPTOLEPINE HYDROCHLORIDE], for which the “Ratio IC50” value in assay [1] is listed as 1.6. For the same molecule, the IC50 in the assay with Plasmodium falciparum was found to be 755 nM; in the assay with HUVEC it was 1180 nM.

As for `CN(C)CC(C)(C)CNc1c2ccccc2[n+](C)c2c1[nH]c1ccccc12.[Cl-]`, the “Ratio IC50” value in assay [1] is 0.5. Further, the figures for the IC50 in the assay with Plasmodium falciparum and in the assay with HUVEC were 184 nM and 82 nM, respectively.

Take `CN(C)CCNc1c2ccccc2[n+](C)c2c1[nH]c1ccccc12.[Cl-]`: in assay [1], the “Ratio IC50” value is on record as 3.2. In addition, the IC50 came to 50 nM in the assay with Plasmodium falciparum and 161 nM in the assay with HUVEC.
